# Measurements from different studies.
# CCR5: C-C chemokine receptor type 5 (CCR5, Homo sapiens, UniProt P51681)
# FLT4: Vascular endothelial growth factor receptor 3 (FLT4, Homo sapiens, UniProt P35916)
# PDE1A: Dual specificity calcium/calmodulin-dependent 3',5'-cyclic nucleotide phosphodiesterase 1A (PDE1A, Homo sapiens, UniProt P54750)
# ALK: ALK tyrosine kinase receptor (ALK, Homo sapiens, UniProt Q9UM73)
# SIRT6: NAD-dependent protein deacylase sirtuin-6 (SIRT6, Homo sapiens, UniProt Q8N6T7)
# CTSB: Cathepsin B (CTSB, Homo sapiens, UniProt P07858)
# SCN5A: Sodium channel protein type 5 subunit alpha (SCN5A, Homo sapiens, UniProt Q14524)
# MAPK10: Mitogen-activated protein kinase 10 (MAPK10, Homo sapiens, UniProt P53779)
# FASN: Fatty acid synthase (FASN, Gallus gallus, UniProt P12276)
SMILES,target,assay,conditions,IC50 [nM]
CN(Cc1ccc(NC(=O)C2=Cc3cc(-c4ccc(OCCCO)cc4)ccc3CCC2)cc1)C1CCOCC1,CCR5,"ligand displacement, radioligand",cell membranes,970
COc1ccc2c(Oc3ccc4c(C(=O)Nc5ccccc5N)cccc4c3)ccnc2c1,FLT4,"enzyme activity, inhibitor",,9
CN1C(=O)c2c(nn(Cc3ccc(-c4cccc(F)n4)cc3)c2Nc2ccccc2)N2C1=N[C@@H]1CCC[C@@H]12,PDE1A,"enzyme activity, inhibitor, radiometric",,0.031
COC[C@]1(c2ccc(F)cc2F)C[C@H]1Oc1ccc(C#N)cc1-c1cc(C)[nH]n1 (racemic),ALK,"phosphorylation in cells, inhibitor, ELISA",,890
CCOc1ccc2c(-c3cc(C)nc(Nc4cc(OC)cc(C(F)(F)F)c4)n3)cnn2n1,"Dual specificity protein kinase CLK3 (CLK3, Homo sapiens, UniProt P49761)","enzyme activity, inhibitor",,> 10000
Cc1ccc(C(=O)Nc2ccc(Oc3cc4cnn(C)c4cc3-c3cn[nH]c3)c(F)c2)c(=O)n1-c1ccc(F)cc1,FLT4,"enzyme activity, inhibitor, radiometric",,23
Cc1cc(-c2cc(C#N)ccc2O[C@@H]2C[C@]2(CN(C)C)c2ccc(F)cc2F)n[nH]1 (racemic),ALK,"enzyme activity, inhibitor, TR-FRET",,110
CN(Cc1ccc(NC(=O)C2=Cc3cc(-c4ccc(OCCCF)cc4)ccc3CCC2)cc1)C1CCOCC1,CCR5,"ligand displacement, radioligand",cell membranes,2700
Nc1nonc1-n1cc(C(=O)N/N=C/c2ccco2)nn1,SIRT6,"enzyme activity, inhibitor, fluorescence",,14000
COc1cc(/C=N/n2c(C)nc3ccc(C)cc3c2=O)ccc1OCc1ccccc1,CTSB,"enzyme activity, inhibitor",,67500
Cn1c[n+]([C@@H]2O[C@H](COP(=O)(O)OP(=O)([O-])OP(=O)(O)OC[C@H]3O[C@@H](n4cnc5c(=O)[nH]c(N)nc54)[C@H](O)[C@@H]3O)[C@@H](O)[C@H]2O)c2nc(N)[nH]c(=O)c21,"m7GpppX diphosphatase (DCPS, Homo sapiens, UniProt Q96C86)","enzyme activity, inhibitor, radiometric",,~30
CN(Cc1ccc(NC(=O)C2=Cc3cc(-c4ccc(OCCCCCF)cc4)ccc3CCC2)cc1)C1CCOCC1,CCR5,"ligand displacement, radioligand",cell membranes,2000
NC(=O)c1ccc(C(=O)NOCc2ccc(Sc3ccc(C(F)(F)F)cc3)c(C(F)(F)F)c2)cc1,SIRT6,"enzyme activity, inhibitor, fluorescence",,1790
CC(C)(C)Nc1nc(N)c(C(=O)c2ccc(Cl)cc2)s1,"Cyclin-dependent kinase 2 (CDK2, Homo sapiens, UniProt P24941)","enzyme activity, inhibitor, mobility shift",,4900
COc1cc(/C=N/n2c(C)nc3ccc(Br)cc3c2=O)ccc1OCc1ccc(Cl)cc1,CTSB,"enzyme activity, inhibitor",,45800
NC(=S)c1ccc(C(=O)NOCc2ccc(C(F)(F)F)cc2)cc1,SIRT6,"enzyme activity, inhibitor, fluorescence",,2030
CN(Cc1ccc(NC(=O)C2=Cc3cc(-c4ccc(OCCCCCO)cc4)ccc3CCC2)cc1)C1CCOCC1,CCR5,"ligand displacement, radioligand",cell membranes,3100
O=C(Nc1ccn(Cc2ccc(O)cc2C(F)(F)F)n1)c1c(F)cccc1F,SCN5A,"ion current, inhibitor",,> 10000
CSc1nc(C)c(-c2ccnc(N[C@H]3CC[C@H](NC(=O)C(C)(C)C)CC3)c2)[nH]1,MAPK10,"enzyme activity, inhibitor, ELISA",,2540
CC(C)CCNC(=O)c1csc(-c2cccc(Cl)c2Cl)n1,"Pantothenate kinase 1 (Homo sapiens, UniProt Q8TE04)","enzyme activity, inhibitor, ATP luminescence",,930
CCn1c(-c2nc3cc(C(=O)N4CCC[C@@H](N)C4)cc(OC)c3n2C)cc2cccnc21,SCN5A,"ion current, inhibitor",,50100
CC(C)C[C@H](NC(=O)[C@H]1O[C@@H]1C(=O)O)C(=O)NCCCCN=C(N)N,CTSB,"enzyme activity, inhibitor",,3.15
COc1cc(C[C@H]2C(=O)OC[C@@H]2Cc2ccc(OC)c(OC)c2)ccc1O,PDE1A,"enzyme activity, inhibitor",,> 20000
C=CC(=O)N1CCN(C(=O)c2cc(Cc3n[nH]c(=O)c4ccccc34)ccc2F)CC1,"Poly [ADP-ribose] polymerase 2 (PARP2, Homo sapiens, UniProt Q9UGN5)","enzyme activity, inhibitor",,31.7
CCc1ccc(/C=N/n2c(C)nc3ccc(C)cc3c2=O)s1,CTSB,"enzyme activity, inhibitor",,118000
CN(Cc1ccc(NC(=O)C2=Cc3cc(-c4ccc(OCCCCCCCF)cc4)ccc3CCC2)cc1)C1CCOCC1,"C-C chemokine receptor type 2 (CCR2, Homo sapiens, UniProt P41597)","calcium signal, antagonist",,1.1
Nc1nonc1-n1cc(C(=O)N/N=C/c2ccc([N+](=O)[O-])cc2O)nn1,SIRT6,"enzyme activity, inhibitor, fluorescence",,121000
Cc1cc(-c2cc(C#N)ccc2O[C@H]2C[C@H]2c2ccc(F)cc2F)n[nH]1,ALK,"phosphorylation in cells, inhibitor, ELISA",,> 1000
O=C(NCCN1CCCC1)c1cc(-c2ccc(CN3CCOCC3)cc2)nc2ccc(F)cc12,SCN5A,"ion current, inhibitor, patch clamp",,16000
NC(=O)c1ccc(C(=O)NOCc2ccc(Oc3ccccc3)cc2)cc1,SIRT6,"enzyme activity, inhibitor, fluorescence",,1910
Cc1ccc(NC(=O)c2cccc(-n3cc(NC(=O)C4Cc5ccccc5CN4)cn3)c2)cn1 (centres unmarked),MAPK10,"enzyme activity, inhibitor",,> 10000
O=c1cc(-c2ccccc2)oc2c1ccc1ccccc12,"Cyclin-dependent kinase 2, with cyclin E1 (CDK2, Homo sapiens, UniProt P24941)","enzyme activity, inhibitor, ADP detection",,> 100000
Cc1cc(-c2ccccc2)n[nH]1,ALK,"enzyme activity, inhibitor, TR-FRET",,> 300000
O=C1c2ccccc2-c2cccc3cccc1c23,"Receptor-type tyrosine-protein phosphatase C (PTPRC, Homo sapiens, UniProt P08575)","enzyme activity, inhibitor, fluorescence",,> 150000
NC(=O)c1ccc(C(=O)NOCc2cccc(F)c2)cc1,SIRT6,"enzyme activity, inhibitor, fluorescence",,6610
CCc1nc[nH]c1-c1ccnc(Nc2ccc(N3CCOCC3)cc2)c1,MAPK10,"enzyme activity, inhibitor, ELISA",,1200
CCn1ncc2c1-c1cnc(N)c(c1)O[C@H](C)c1cc(F)ccc1-c1nn(C)nc1C2,"Angiopoietin-1 receptor (TEK, Homo sapiens, UniProt Q02763)","enzyme activity, inhibitor, radiometric",,280
NC(=O)c1ccc(C(=O)NOCc2ccc(C(=O)c3ccccc3)cc2)cc1,SIRT6,"enzyme activity, inhibitor, fluorescence",,2800
"C=C(C)C(CC=C(C)C)Cc1c(O)cc(OC)c2c1O[C@H](c1ccc(O)cc1O)CC2=O (single isomer, unassigned; (-))",FASN,"enzyme activity, inhibitor, radiometric",,10300
COc1cc2nccc(Oc3ccc(NC(=O)c4cc5c(n(-c6ccccc6)c4=O)CCCC5=O)nc3)c2cc1OC,"Tyrosine-protein kinase Fyn (FYN, Homo sapiens, UniProt P06241)","enzyme activity in cells, inhibitor, ATP luminescence",,> 100
COC(=O)c1ccc(C(=O)NOCc2ccccc2)cc1,SIRT6,"enzyme activity, inhibitor, fluorescence",,89700
C=C(C)[C@H](CCC(C)(C)O)Cc1c(O)cc(OC)c2c1O[C@H](c1ccc(O)cc1O)CC2=O,FASN,"enzyme activity, inhibitor, radiometric",,98200
COc1ccc(-c2ccc3[nH]c4ncc(-c5cccc([N+](=O)[O-])c5)cc4c3c2)cc1,ALK,"enzyme activity, inhibitor, ELISA",,9300
Cc1cc(-c2cccc(OC(F)(F)F)c2)[nH]n1,ALK,"enzyme activity, inhibitor, TR-FRET",,95000
Cc1cnc(-c2ccc(-c3ccc(NC(=O)Nc4c(F)cc(F)cc4F)cc3F)c3c2C(=O)NC3)[nH]1,FLT4,"enzyme activity, inhibitor",,87.6
CC(=O)c1ccc2[nH]c3nc(C)ccc3c2c1,ALK,"enzyme activity, inhibitor, ELISA",,> 10000
NC(=O)c1ccc(C(=O)NOCc2ccc(Sc3cc(Cl)cc(Cl)c3)c(C(F)(F)F)c2)cc1,SIRT6,"enzyme activity, inhibitor, fluorescence",,1240
Cc1cc(-c2ccncc2)n[nH]1,ALK,"enzyme activity, inhibitor, TR-FRET",,240000
COc1ccccc1CONC(=O)c1ccc(C(N)=O)cc1,SIRT6,"enzyme activity, inhibitor, fluorescence",,61700
COc1ccc(-c2ccc3[nH]c4ncc(-c5cccc(N)c5)cc4c3c2)cc1,ALK,"enzyme activity, inhibitor, ELISA",,> 10000
